TNAP inh hi DEA: TNAP (human) inhibition, high acceptor; purified TNAP, CDP-star luminescence, 1 M DEA; inhibition, % at 20 µM; AID 1135; P05186; hit rate 0.03% among 200,000;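 active = over 50% inhibition of tissue-nonspecific alkaline phosphatase at 20 µM in the single-dose screen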
Target sequence (P05186 whole entry, looked up): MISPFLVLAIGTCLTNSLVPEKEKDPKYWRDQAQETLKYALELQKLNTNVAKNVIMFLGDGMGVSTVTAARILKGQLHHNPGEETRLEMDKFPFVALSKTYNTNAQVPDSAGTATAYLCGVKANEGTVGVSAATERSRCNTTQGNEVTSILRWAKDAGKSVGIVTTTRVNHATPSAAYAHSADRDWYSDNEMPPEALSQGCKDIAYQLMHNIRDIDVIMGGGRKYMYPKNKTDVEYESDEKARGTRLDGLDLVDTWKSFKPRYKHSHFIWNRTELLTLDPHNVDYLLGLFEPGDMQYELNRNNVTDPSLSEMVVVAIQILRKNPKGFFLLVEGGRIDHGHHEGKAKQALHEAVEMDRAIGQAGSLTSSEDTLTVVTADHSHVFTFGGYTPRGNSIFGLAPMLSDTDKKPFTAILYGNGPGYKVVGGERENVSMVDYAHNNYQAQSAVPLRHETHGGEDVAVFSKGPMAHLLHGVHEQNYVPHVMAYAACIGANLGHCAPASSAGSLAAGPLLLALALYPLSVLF
TNAP act hi DEA: increases human TNAP activity under high phosphate acceptor concentration; 200,000 tested, under 10 active; P05186; AID 1136; purified TNAP, CDP-star luminescence, 1 M DEA, 30 min; stronger effect = higher value; 0 = EDTA background, 1 = DMSO-only activity; activation factor at 20 µM;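 active = activation factor at least 2 at 20 µM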
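Measured by: Luminescent substrate turnover signal | Test system: Human TNAP | Input: TNAP 1/800 final | Dosing: 20 µM single point | Schedule: 30 min, room temperature | Controls: EDTA wells as negative control, DMSO wells as positive control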
G6PDH CS: L. mesenteroides G6PDH inhibition counter-screen | hit rate 0.12% among 200,000 | Purified L. mesenteroides G6PDH, diaphorase/resazurin coupled fluorescence, 45 min | inhibition, % at 5 µM | AID 1020; in the data active = inhibition above about 50%
p97 inhibitor: blocks human p97 ATPase activity; P55072; recombinant p97 ATPase, Kinase-Glo ATP luminescence, 3 h; inhibition, % at 8 µM; hit rate 0.42% among 220,000; in the data active = inhibition above about 15%
Redox H2O2 prof: compounds producing H2O2 with reducing agent – biochemical, NIH compound library profiling, artefact control for MLSCN library redox annotation, primary screen; DTT-dependent redox cycling H2O2, phenol red/HRP absorbance; 100% = 100 µM peroxide control, 0% = buffer; activation, % at 10 µM; hit rate 0.03% among 200,000; AID 878;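 active = activation of at least 50% relative to the plate's high and low controls in the primary single-dose screen; inactive = activation below 50%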;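 note: compound incubated with DTT at 0.8 mM final as the reducing agent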
TNAP inh no acc: TNAP (human) inhibition, acceptor-free conditions; P05186; purified TNAP, CDP-star luminescence, 30 min; inhibition, % at 20 µM; hit rate 0.26% among 200,000; AID 1012;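 active = tissue-nonspecific alkaline phosphatase inhibition above about 50% at 20 µM in the single-dose screen, limit read from the data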
Hits are given with their value; – = inactive; · = not tested or not shown. Rows were chosen to be rich in hits. Some 0.79% of all compounds tested hit in one or more screens of this group.

SMILES	TNAP inh hi DEA	TNAP act hi DEA	G6PDH CS	p97 inhibitor	Redox H2O2 prof	TNAP inh no acc
CNCCOc1ccccc1OC(C)C	–	–	–	–	–	–
CCC(=O)N(CC)C1=C(O)c2ccccc2C(=O)C1=O	–	–	51.7	–	–	–
COc1ccc2c(c1)c(C(=O)N/N=C/c1ccc(Br)cc1)c(C)n2C	·	·	·	–	·	·
O=C(O)c1cccc(NC2=C(Cl)C(=O)c3ccccc3C2=O)c1	–	–	52	–	–	–
Cc1cc(C(=O)OCC(=O)Nc2cc(S(=O)(=O)N3CCOCC3)ccc2Cl)c(C)o1	–	–	–	16	–	–
CC(=O)NC(Cc1ccc(O)cc1)C(=O)NN (stereo not drawn)	–	–	–	–	–	–
CCN(Cc1ccncc1)Cc1cn[nH]c1-c1ccc(OC)cc1F	–	–	–	–	–	55
Oc1ccc(N=Nc2n[nH]c(-c3ccc(Cl)cc3)n2)cc1	–	–	–	–	–	69
COc1ccc([N+](=O)[O-])cc1N(CC(=O)NCC1CCCO1)S(C)(=O)=O (stereo not drawn)	–	–	–	–	–	–
O=C(O)/C=C/C(=O)NCc1ccccn1	–	–	–	–	–	–
COc1ccc2nc(C)cc(SCC(=O)N/N=C/c3cccc4ccccc34)c2c1	–	–	–	–	–	–
Cc1ccc(C)n1-n1c(C)nc2scc(-c3cccs3)c2c1=O	–	–	–	15	–	–
CCOC(=O)N=Nc1c2ccccc2c2nc3no[nH]c3nc12	–	–	55	–	–	–
CCOc1ccc(/C=C2\SC(=S)N(CCC(=O)O)C2=O)cc1	·	·	·	–	·	·
NC(=O)c1ccc(-n2nnnc2SCC(=O)c2ccc(O)c(O)c2)cc1	–	–	–	–	–	82
CC1=Nc2ccccc2/C1=C/c1nc(-c2ccc(C)s2)oc1O	–	–	–	–	–	–
CCc1ccc(CC)c(S(=O)(=O)Nc2ccc(C(=O)O)c(O)c2)c1	–	–	–	–	–	–
Cc1ccc(-c2cc(C(=O)N/N=C/c3ccco3)[nH]n2)cc1	–	–	–	–	–	87
COc1cc(CN2CCCC(C(=O)c3ccc4c5c(cccc35)CC4)C2)cc(OC)c1O (stereo not drawn)	–	–	62	–	–	–
CC(C)NC[C@@H](O)c1ccc(O)c(O)c1	–	–	63	–	–	71
O=C(N/N=C/c1ccc(O)cc1)c1cccc(N/N=C/c2ccc(O)cc2)c1	·	·	·	17	·	·
O=[N+]([O-])c1ccc2nc(-c3ccccc3)cc(-c3ccccc3)c2c1	–	–	–	–	–	–
CN1C(=S)N(c2cccnc2)C(=O)/C1=C\c1ccc(N(C)C)cc1	–	–	–	–	–	52
CC1CCc2c(sc3ncn(Cc4ccc(C(=O)O)cc4)c(=O)c23)C1 (stereo not drawn)	–	–	–	14.6	–	–
CCS(=O)(=O)n1nc(-c2ccccc2)nc1SC	–	–	–	–	–	54
SMILES	TNAP inh hi DEA	TNAP act hi DEA	G6PDH CS	p97 inhibitor	Redox H2O2 prof	TNAP inh no acc
O=C(N/N=C/c1ccco1)c1cc(-c2ccccc2)n[nH]1	–	–	–	–	–	93
Cc1ccc(N=Cc2cccc(O)c2O)c(C)c1	–	–	54	–	–	–
CCN(CC)CCCNC1=C(Cl)C(=O)c2ccccc2C1=O	–	–	54	–	–	–
COc1ccc(OC)c(S(=O)(=O)N2CCCc3ccccc32)c1	–	–	–	–	–	–
O=CN/N=C/c1c(O)ccc2ccccc12	·	·	·	–	·	·
CSc1nc(-c2ccccc2)nn1S(=O)(=O)c1ccccc1	–	–	–	–	–	54
COc1cccc(/C=N/NC(=O)c2cc(-c3cccn3C)n[nH]2)c1	–	–	–	–	–	94
COc1ccc2cc(C3OCCO3)c(Cl)nc2c1	–	–	–	–	–	–
CCC(=O)N(C1=C(NC)C(=O)c2ccccc2C1=O)C(C)C	–	–	–	–	–	–
O=C(CN1CCCCCC1)N/N=C/c1cccc(Cl)c1Cl	–	–	–	–	–	–
CCOc1ccc(C(c2c(C)[nH][nH]c2=O)c2c(C)[nH][nH]c2=O)cc1OC	65	–	–	–	–	–
CCOC(=O)N=Nc1c(O)n(CC(=O)OC)c2ccccc12	–	–	–	–	–	–
CC1(C)CC(c2nc(-c3ccc(Cl)cc3)cs2)CCS1 (stereo not drawn)	–	–	–	18	–	–
O=c1oc2cc(O)c(Cl)cc2c2ccccc12	–	–	–	–	–	–
Cc1cc(C(=O)OCC(=O)Nc2ccc(S(=O)(=O)N3CCOCC3)cc2)c(C)o1	–	–	–	–	–	–
Cc1ccc(NC(=O)C2CCN(S(=O)(=O)c3c(C)n[nH]c3C)CC2)nc1	–	–	–	–	–	55
Cc1ccc(Nc2nc(Cl)nc(N(C)C#N)n2)cc1	–	–	–	21	–	–
C#CCOCCOCCOCCNc1nc(N2CCN(C(=O)[C@H](CCC(=O)O)n3cc(C(N)Cc4ccc(O)cc4)nn3)CC2)nc(N2CCN(C(=O)[C@H](Cc3cc4ccccc4[nH]3)n3cc(C(N)[C@H](C)CC)nn3)CC2)n1 (stereo partly drawn)	–	–	–	–	–	–
CC(C)n1c(NCCc2ccccc2)nc2c1c(=O)n(C)c(=O)n2C	–	–	–	–	–	–
CCOC(=O)C1=C(C)NC(=S)NC1/C=C/c1ccccc1 (stereo not drawn)	–	–	–	–	–	–
COc1cc(/C=N/NC(=O)C2=NNC(=O)C2C)ccc1O (stereo not drawn)	·	·	·	–	·	·
CC1=C(C#N)C(=O)N(C2CCS(=O)(=O)C2)C(=O)/C1=C\c1ccco1 (stereo not drawn)	·	·	·	34	·	·
Cc1nc2cc(C(F)(F)F)ccc2n1C1CCN(CC(=O)NC(C)(C)C)CC1	–	–	–	–	–	–
Cc1cccnc1Nc1nc(-c2ccc(O)cc2O)cs1	–	–	–	–	–	–
COc1ccc2c(c1)c(C(=O)N/N=C/c1ccc(O)c(O)c1)c(C)n2C	–	–	–	–	–	56
SMILES	TNAP inh hi DEA	TNAP act hi DEA	G6PDH CS	p97 inhibitor	Redox H2O2 prof	TNAP inh no acc
O=C(/C=C/c1ccc(O)cc1)c1ccc(NC2=C(N3CCCCC3)C(=O)c3ccccc3C2=O)cc1	–	–	52.3	–	–	–
Cc1noc(C)c1S(=O)(=O)N(Cc1ccccc1)C(C)C	·	·	·	–	·	·
CN(C)c1cc(N/N=C\c2ccccc2)nc(N(C)C)n1	–	–	54	–	–	–
CCc1n[nH]c2c1C(=O)CC(C)(C)C2	–	–	–	–	–	51
O=C1C(Nc2cccc(O)c2)=C(N2CCCCC2)C(=O)c2ccccc21	–	–	58.6	–	–	–
COc1cc(/C=C2/C(=O)ON=C2c2ccccc2)ccc1O	–	–	–	–	–	52
CC1CCC(NC(=O)C2CC(=O)N(c3ccc4c(c3)OCCO4)C2)CC1 (stereo not drawn)	–	–	–	–	–	–

Screens deposited in PubChem by several laboratories.
